ChEMBL document CHEMBL1142707, “Bisaryloxime ethers as potent inhibitors of transthyretin amyloid fibril formation” (J Med Chem, 2005)

Columns and labels:
[1] = target: Transthyretin (Homo sapiens) (UniProt P02766); assay: Binding stoichiometry to TTR in human blood plasma determined by antibody capture/HPLC method; format: cell-free
Summary of the method: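 Human blood plasma spiked to 10.8 µM test compound from a 2.16 mM DMSO stock and incubated 24 h at 37 °C. Plasma was precleared with plain Sepharose for 1 h at 4 °C, then split into three aliquots for anti-TTR antibody-resin capture (20 min, 4 °C) in 10 mM Tris pH 8.0, 140 mM NaCl. Resin washed, eluted with 100 mM triethylamine pH 11.5, eluate analysed by HPLC for compound:TTR stoichiometry.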

[2] = target: Transthyretin (Homo sapiens) (UniProt P02766); assay: Percentage compound remaining at the conclusion of the acid-mediated fibril formation assay (72 h), assay conditions compound (7.2 uM), WT-TTR (3.6 uM, pH 4.4, 37C)
Summary of the method: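 Compound at 7.2 µM was incubated in the dark with or without 3.6 µM WT-TTR under acid fibril conditions (pH 4.4, 37 °C, 72 h). Analytical RP-HPLC peak area of the compound at the end was compared with the area at the start. Measurement error stated as 4%.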

[3] = target: Transthyretin (Homo sapiens) (UniProt P02766); assay: Percentage compound remaining at the conclusion of the acid-mediated fibril formation assay (72 h), assay conditions compound (7.2 uM), WT-TTR (3.6 uM, pH 7.2, 37C)
Summary of the method: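 Compound at 7.2 µM was incubated in the dark with 3.6 µM WT-TTR at 37 °C for 72 h, with the buffer held at pH 7.2. Analytical RP-HPLC peak area of the compound at the end was compared with the area at the start.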

[4] = target: Transthyretin (Homo sapiens) (UniProt P02766); assay: Percentage of WT-TTR (3.6 uM) amyloid fibril formation at pH 4.4 upon incubation with the compound (7.2 uM)
Summary of the method: (§1)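 WT-TTR (7.2 µM, 0.4 mg/mL) in 10 mM phosphate pH 7.2, 100 mM KCl, 1 mM EDTA was preincubated 30 min at 37 °C with inhibitor added from a 1.44 mM DMSO stock. An equal volume of 200 mM acetate pH 4.2 brought the sample to pH 4.4 (3.6 µM TTR, 7.2 µM compound final). Left 72 h at 37 °C, vortexed, turbidity read at 350 and 400 or 500 nm. Run in duplicate or triplicate.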

[5] = target: Transthyretin (Homo sapiens) (UniProt P02766); assay: Percentage of WT-TTR (3.6 uM) amyloid fibril formation at pH 4.4 upon incubation with the compound (7.2 uM); compound is unstable; summary of the method: as §1

Row | Compound | Binding stoichiometry [1] | Activity [2] | Activity [3] | Formation [4] | Formation [5]
1 | O=C(O)c1ccc(/C=N/Oc2ccccc2C(F)(F)F)cc1 | 1.38 | 83% | 76% | 3% | –
2 | O=C(O)c1ccccc1/C=N/Oc1ccccc1C(=O)O | – | – | – | – | Unstable
